Ends that are not written are not given here.
Target: recombinant human VEGFR-2 (Homo sapiens, UniProt P35968)
Assay: SPR binding affinity to immobilized VEGFR-2
How it was run: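 Recombinant human receptor protein amine-coupled to a CM5 chip. Test peptides diluted in HBS-EP buffer and flowed over the surface at 0.0156, 0.03125, 0.0625, 0.125 and 0.25 μM, with resonance unit changes recorded. Response curves were fitted to a 1:1 Langmuir binding model to give the equilibrium dissociation constant KD.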

recombinant human VEGFR-2, sequence (P35968 20-1356): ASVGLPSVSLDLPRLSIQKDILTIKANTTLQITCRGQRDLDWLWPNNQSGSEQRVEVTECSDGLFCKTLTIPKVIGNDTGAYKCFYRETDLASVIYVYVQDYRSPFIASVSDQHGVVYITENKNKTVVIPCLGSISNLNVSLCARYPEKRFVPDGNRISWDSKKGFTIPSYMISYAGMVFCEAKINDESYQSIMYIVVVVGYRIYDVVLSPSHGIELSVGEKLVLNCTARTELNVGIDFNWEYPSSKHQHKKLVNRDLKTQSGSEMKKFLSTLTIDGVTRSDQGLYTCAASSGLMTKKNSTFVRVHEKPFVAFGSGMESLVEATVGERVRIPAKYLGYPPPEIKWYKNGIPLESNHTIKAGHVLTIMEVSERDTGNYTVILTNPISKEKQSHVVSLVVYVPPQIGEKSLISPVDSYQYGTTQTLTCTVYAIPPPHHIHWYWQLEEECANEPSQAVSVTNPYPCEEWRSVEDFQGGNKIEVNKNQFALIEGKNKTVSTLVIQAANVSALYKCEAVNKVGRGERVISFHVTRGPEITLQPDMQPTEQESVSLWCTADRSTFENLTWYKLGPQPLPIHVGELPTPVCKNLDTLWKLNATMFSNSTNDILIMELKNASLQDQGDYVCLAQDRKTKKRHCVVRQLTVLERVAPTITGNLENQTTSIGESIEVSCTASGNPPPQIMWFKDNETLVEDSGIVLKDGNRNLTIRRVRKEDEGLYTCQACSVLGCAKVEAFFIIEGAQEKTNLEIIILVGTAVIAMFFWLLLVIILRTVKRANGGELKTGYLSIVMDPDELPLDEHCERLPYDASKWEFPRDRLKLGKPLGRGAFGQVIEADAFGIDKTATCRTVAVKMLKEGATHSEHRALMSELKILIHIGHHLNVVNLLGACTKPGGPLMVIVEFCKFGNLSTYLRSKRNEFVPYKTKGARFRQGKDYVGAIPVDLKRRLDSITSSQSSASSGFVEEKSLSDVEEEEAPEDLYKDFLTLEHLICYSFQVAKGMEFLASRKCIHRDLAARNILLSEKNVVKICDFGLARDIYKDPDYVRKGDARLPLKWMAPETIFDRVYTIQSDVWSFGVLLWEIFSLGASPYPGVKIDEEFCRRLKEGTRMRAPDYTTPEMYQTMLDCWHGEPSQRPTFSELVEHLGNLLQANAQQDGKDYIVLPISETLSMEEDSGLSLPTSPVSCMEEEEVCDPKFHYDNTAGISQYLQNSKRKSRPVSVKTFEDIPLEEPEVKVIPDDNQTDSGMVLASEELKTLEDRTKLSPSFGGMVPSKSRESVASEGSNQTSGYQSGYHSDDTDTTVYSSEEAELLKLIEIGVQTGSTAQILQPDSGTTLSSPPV

Compound	Kd [nM]
CC(C)C[C@H](NC(=O)[C@H](Cc1c[nH]c2ccccc12)NC(=O)[C@@H](NC(=O)[C@H](C)NC(=O)[C@H](CS)NC(=O)[C@H](CCCNC(=N)N)NC(=O)[C@H](CCCNC(=N)N)NC(=O)[C@H](CCCNC(=N)N)NC(=O)[C@H](CCC(N)=O)NC(=O)[C@H](CCCNC(=N)N)NC(=O)[C@H](CCCNC(=N)N)NC(=O)[C@H](CCCCN)NC(=O)[C@H](CCCCN)NC(=O)[C@@H](N)CCCNC(=N)N)[C@@H](C)O)C(=O)N1CCC[C@H]1C(=O)N1CCC[C@H]1C(=O)N[C@@H](CCCNC(=N)N)C(=O)O [TAT-AT7]	22.8
ATWLPPRC [AT7]	283

— paper PMC7669533 (International Journal of Nanomedicine, 2020)
